ChEMBL document CHEMBL4364253, “Application of Dually Activated Michael Acceptor to the Rational Design of Reversible Covalent Inhibitor for Enterovirus 71 3C Protease” (J Med Chem, 2019)
The source made the active and inactive calls.

How the values were obtained:
Enterovirus A71 [1] = assay: Antiviral activity against pseudotyped Enterovirus A71 infected in human muscular rhabdomyosarcoma cells treated prior to viral infection and measured after 24 hrs by luminescence method; type: functional, organism-based; conditions: Enterovirus A
RD [2] = assay: Cytotoxicity against human RD cells at 33 uM after 24 hrs by WST-1 assay; type: cell-based
RD [3] = assay: Cytotoxicity against human RD cells at 100 uM after 24 hrs by WST-1 assay relative to control; type: cell-based
Enterovirus A71 [4] = assay: Binding affinity to Enterovirus 71 3C protease assessed as enzyme-compound covalent adduct formation via Cys147 residue by measuring ratio of peak intensity of covalently modified to unmodified protein at 20 equivalent after 1 hr by HPLC-ESI/MS analysis
Method in brief: (§1)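 Recombinant EV71 3C protease (40 µM) incubated with inhibitor at 30 °C in 50 mM Tris, 150 mM NaCl, 1 mM EDTA-2Na, pH 7.0. Free inhibitor and salts removed by three ultrafiltration washes with water (10 kDa cutoff). Analysis by HPLC-ESI-Orbitrap MS with 0.1% formic acid water/acetonitrile mobile phases. Spectra deconvoluted; modification given as adduct-to-unmodified protein peak intensity ratio (I_add/I_pro).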

Enterovirus A71 [5] = assay: Binding affinity to Enterovirus 71 3C protease assessed as enzyme-compound covalent adduct formation via Cys147 residue by measuring ratio of peak intensity of covalently modified to unmodified protein at 10 equivalent after 30 mins by HPLC-ESI/MS analysis; method in brief: as §1
Enterovirus A71 [6] = assay: Irreversible covalent inhibition of Enterovirus 71 3C protease at 64 uM using NMA-IEALFQGPPK(DNP)FR as substrate and measured for 1 to 1.5 hrs by fluorescence method
Enterovirus A71 [7] = assay: Slow-binding inhibition of Enterovirus 71 3C protease up to 3 uM using NMA-IEALFQGPPK(DNP)FR as substrate by fluorescence method
[8] = Reversible inhibition of Enterovirus 71 3C protease assessed as overall inhibition constant using NMA-IEALFQGPPK(DNP)FR as substrate pre-incubated for 30 mins followed by substrate addition and measured over 30 mins by fluorescence method; set-up: species or system Enterovirus A71
Enterovirus A71 [9] = assay: Inhibition of Enterovirus 71 3C protease in presence of lysine
Enterovirus A71 [10] = assay: Reversible inhibition of Enterovirus 71 3C protease assessed as recovery of enzyme activity at 10 to 20 equivalent using peptide substrate pre-incubated for 1 hr followed by dialysis and subsequent substrate addition measured up to 72 hrs relative to control; set-up: scale not given: the % may be the effect or the level left
Enterovirus A71 [11] = assay: Reversible inhibition of Enterovirus 71 3C protease assessed as recovery of enzyme activity at 10 to 20 equivalent using peptide substrate pre-incubated for 1 hr followed by dilution prior to substrate addition using ultra-filtered sample relative to control; set-up: scale not given: the % may be the effect or the level left
Enterovirus A71 [12] = assay: Inhibition of Enterovirus 71 3C protease in presence of glutathione
Enterovirus A71 [13] = assay: Binding affinity to Enterovirus 71 3C protease assessed as enzyme-compound covalent adduct formation via Cys147 residue by measuring ratio of peak intensity of covalently modified to unmodified protein at 10 to 20 equivalent after 1 hr by HPLC-ESI/MS analysis; method in brief: as §1
Enterovirus A71 [14] = assay: Antiviral activity against pseudotyped FY Enterovirus A71 harboring luciferase reporter gene infected in HEK-293T cells in presence of glutathione by Bright-Glo Luciferase Assay; type: functional, organism-based
Enterovirus A71 [15] = assay: Inhibition of Enterovirus 71 3C protease in presence of ethanolamine
[16] = target: Chymotrypsinogen A (Bos taurus) (UniProt P00766); assay: Inhibition of bovine pancreas alpha-chymotrypsin at 50 uM after 30 mins using N-Succinyl-L-phenylalanine- p-nitroanilide measured for 30 mins
Enterovirus A71 [17] = assay: Antiviral activity against pseudotyped FY Enterovirus A71 harboring luciferase reporter gene infected in HEK-293T cells in presence of ethanolamine by Bright-Glo Luciferase Assay; type: functional, organism-based
[18] = target: T1, Cathepsin K (Homo sapiens) (UniProt P43235); assay: Inhibition of human Cathepsin K at 50 uM using Ac-LR-AFC as substrate preincubated for 10 to 15 mins followed by substrate addition and measured for 30 to 60 mins by fluorescence method relative to control
T1 sequence (whole entry): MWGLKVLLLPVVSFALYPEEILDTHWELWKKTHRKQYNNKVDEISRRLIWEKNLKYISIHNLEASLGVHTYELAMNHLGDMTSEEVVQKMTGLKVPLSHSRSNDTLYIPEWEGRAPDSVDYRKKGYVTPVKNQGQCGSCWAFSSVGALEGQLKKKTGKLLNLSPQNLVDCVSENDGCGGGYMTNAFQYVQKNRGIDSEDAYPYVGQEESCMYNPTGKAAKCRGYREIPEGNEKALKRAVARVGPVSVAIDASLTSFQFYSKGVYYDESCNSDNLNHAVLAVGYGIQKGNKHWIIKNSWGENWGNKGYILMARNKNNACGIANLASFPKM

Enterovirus A71 [19] = assay: Antiviral activity against pseudotyped FY Enterovirus A71 harboring luciferase reporter gene infected in HEK-293T cells in presence of lysine by Bright-Glo Luciferase Assay; type: functional, organism-based
[20] = target: T2, Calpain-1 catalytic subunit (Homo sapiens) (UniProt P07384); assay: Inhibition of human Calpain1 at 50 uM using Ac-LLY-AFC as substrate preincubated for 5 mins followed by substrate addition and measured after 10 mins by fluorescence method relative to control
T2 sequence (whole entry): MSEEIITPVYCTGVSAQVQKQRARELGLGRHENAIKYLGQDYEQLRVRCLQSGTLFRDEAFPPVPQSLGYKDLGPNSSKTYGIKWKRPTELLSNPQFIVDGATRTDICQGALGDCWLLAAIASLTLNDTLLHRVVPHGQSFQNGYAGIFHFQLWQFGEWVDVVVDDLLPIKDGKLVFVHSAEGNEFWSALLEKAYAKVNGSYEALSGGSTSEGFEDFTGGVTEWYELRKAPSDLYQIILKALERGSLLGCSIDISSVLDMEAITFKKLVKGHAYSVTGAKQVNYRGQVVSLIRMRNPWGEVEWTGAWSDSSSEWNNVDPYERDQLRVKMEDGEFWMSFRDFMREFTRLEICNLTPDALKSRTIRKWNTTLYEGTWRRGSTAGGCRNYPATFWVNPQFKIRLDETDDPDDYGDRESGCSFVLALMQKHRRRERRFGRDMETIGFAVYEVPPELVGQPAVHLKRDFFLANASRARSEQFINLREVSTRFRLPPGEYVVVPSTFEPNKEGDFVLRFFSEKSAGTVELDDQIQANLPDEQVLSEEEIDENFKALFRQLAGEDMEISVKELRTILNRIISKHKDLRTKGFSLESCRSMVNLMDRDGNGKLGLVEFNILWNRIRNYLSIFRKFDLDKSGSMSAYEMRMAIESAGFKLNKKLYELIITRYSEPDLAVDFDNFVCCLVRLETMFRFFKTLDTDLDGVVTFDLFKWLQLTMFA

Enterovirus A71 [21] = assay: Binding affinity to Enterovirus 71 3C protease assessed as enzyme-compound covalent adduct formation via Cys147 residue after 1 hr by HPLC-ESI/MS analysis
[22] = Inhibition of Enterovirus 71 E2004104-TW-CDC protease 3C (1549 to 1731 residues) expressed in Escherichia coli BL21(DE3) cells using Dacyl-KRTATVQGPSLDFE-Edans as substrate by fluorescence method; set-up: species or system Enterovirus A71
Enterovirus A71 [23] = assay: Antiviral activity against Enterovirus A71 EV71/Shenzhen/120F1/09 infected in human muscular rhabdomyosarcoma cells assessed as reduction in virus-induced cell death incubated for 3 days by CCK-8 assay; type: functional, organism-based; conditions: Enterovirus A, EV71/Shenzhen/120F1/09, 72 h
Enterovirus A71 [24] = assay: Inhibition of Enterovirus 71 3C protease assessed as induction of rapid equilibrium for enzyme-inhibitor complex formation up to 1.5 uM using NMA-IEALFQGPPK(DNP)FR as substrate by fluorescence method

Compound: Cc1cc(C(=O)N[C@@H](Cc2ccc(F)cc2)C(=O)N[C@H](/C=C(\C#N)c2ccc(C(F)(F)F)cc2)C[C@@H]2CCCNC2=O)no1
- EC50 (Enterovirus A71 [1]): 1400 nM
- Activity (RD [2]): Toxic
- Activity (RD [3]): 100%

Compound: Cc1cc(C(=O)N[C@@H](Cc2ccc(F)cc2)C(=O)N[C@H](/C=C/C#N)C[C@@H]2CCCNC2=O)no1
- Ratio (Enterovirus A71 [4]): > 100
- EC50 (Enterovirus A71 [1]): 37000 nM
- Ratio (Enterovirus A71 [5]): > 100
- inhibition (Enterovirus A71 [6]): Active

Compound: CCN(C(=O)OC(C)(C)C)C(=O)/C(C#N)=C/[C@H](C[C@@H]1CCCNC1=O)NC(=O)[C@H](Cc1ccc(F)cc1)NC(=O)c1cc(C)on1
- inhibition (Enterovirus A71 [7]): Active
- Ki [8]: 24 nM
- EC50 (Enterovirus A71 [1]): 67 nM

Compound: Cc1cc(C(=O)N[C@@H](Cc2ccc(F)cc2)C(=O)N[C@H](/C=C(\C#N)C(=O)N(C)C(=O)OC(C)(C)C)C[C@@H]2CCCNC2=O)no1
- inhibition (Enterovirus A71 [9]): Active
- Activity (Enterovirus A71 [10]): 30%
- Ki [8]: 9.3 nM
- Activity (Enterovirus A71 [11]): Active
- inhibition (Enterovirus A71 [12]): inactive
- EC50 (Enterovirus A71 [1]): 51 nM
- Ratio (Enterovirus A71 [13]): 1.5
- Activity (Enterovirus A71 [14]): Active
- inhibition (Enterovirus A71 [15]): Active
- inhibition [16]: inactive
- Activity (Enterovirus A71 [17]): Active
- inhibition [18]: < 50%
- Activity (Enterovirus A71 [19]): Active
- inhibition [20]: < 50%

Compound: COC(=O)/C(C#N)=C/[C@H](C[C@@H]1CCCNC1=O)NC(=O)[C@H](Cc1ccc(F)cc1)NC(=O)c1cc(C)on1
- inhibition (Enterovirus A71 [9]): Active
- Activity (Enterovirus A71 [10]): 50%
- Ki [8]: 9.4 nM
- Activity (Enterovirus A71 [11]): 65 to 85%
- inhibition (Enterovirus A71 [12]): inactive
- EC50 (Enterovirus A71 [1]): 53 nM
- Activity (Enterovirus A71 [14]): Active
- inhibition (Enterovirus A71 [15]): Active
- inhibition [16]: inactive
- Activity (Enterovirus A71 [17]): Active
- inhibition [18]: < 50%
- Activity (Enterovirus A71 [21]): inactive
- Activity (Enterovirus A71 [19]): Active
- inhibition [20]: < 50%

Compound: CCOC(=O)/C=C/[C@H](C[C@@H]1CCNC1=O)NC(=O)[C@@H](CC(=O)[C@@H](NC(=O)c1cc(C)on1)C(C)C)Cc1ccc(F)cc1 [RUPINTRIVIR]
- IC50 [22]: 1600 nM
- EC50 (Enterovirus A71 [23]): 41 nM

Compound: Cc1cc(C(=O)N[C@@H](Cc2ccc(F)cc2)C(=O)N[C@H](/C=C(\C#N)C(=O)OC(C)(C)C)C[C@@H]2CCCNC2=O)no1
- Ki [8]: 6.7 nM
- Activity (Enterovirus A71 [11]): 65 to 85%
- EC50 (Enterovirus A71 [1]): 30 nM
- inhibition (Enterovirus A71 [24]): Active
- Activity (Enterovirus A71 [21]): inactive
